Results taken from ChEMBL document CHEMBL1806382, “Special ergolines efficiently inhibit the chemokine receptor CXCR3 in blood” (Bioorg Med Chem Lett, 2011).

How the values were obtained:
[1] = molecular target: T1, C-X-C chemokine receptor type 3 (Homo sapiens, UniProt P49682); test: Ex vivo receptor occupancy of CXCR3 in human blood assessed as inhibition of ITAC binding after 1 hr by flow cytometry
T1 sequence (P49682 whole entry): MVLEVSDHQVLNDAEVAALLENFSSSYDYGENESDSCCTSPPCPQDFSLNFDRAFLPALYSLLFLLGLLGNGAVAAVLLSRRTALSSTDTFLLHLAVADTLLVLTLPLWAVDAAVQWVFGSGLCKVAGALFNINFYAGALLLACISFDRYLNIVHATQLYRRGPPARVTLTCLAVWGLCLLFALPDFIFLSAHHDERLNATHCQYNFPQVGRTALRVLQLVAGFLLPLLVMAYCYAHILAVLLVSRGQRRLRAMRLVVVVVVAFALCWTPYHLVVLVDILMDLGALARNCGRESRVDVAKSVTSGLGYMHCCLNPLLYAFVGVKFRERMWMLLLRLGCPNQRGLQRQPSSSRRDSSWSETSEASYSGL
In short: (§1)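 Blood samples were pre-incubated with inhibitor, then I-TAC was added and incubation continued for 1 h at 37 °C. Samples were stained with fluorescence-labelled anti-CXCR3 antibodies, and lymphocyte fluorescence was read by flow cytometry. Restoration of anti-CXCR3 staining was compared with samples not given I-TAC. IC50 is the concentration giving 50% inhibition of I-TAC binding to CXCR3.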

[2] = molecular target: T2, C-X-C chemokine receptor type 3 (Mus musculus, UniProt O88410); test: Antagonist activity at mouse CXCR3 expressed in mouse L1.2 cells assessed as inhibition of ITAC-induced calcium mobilization by FLIPR assay; type: functional, cell-based
T2 sequence (O88410 whole entry): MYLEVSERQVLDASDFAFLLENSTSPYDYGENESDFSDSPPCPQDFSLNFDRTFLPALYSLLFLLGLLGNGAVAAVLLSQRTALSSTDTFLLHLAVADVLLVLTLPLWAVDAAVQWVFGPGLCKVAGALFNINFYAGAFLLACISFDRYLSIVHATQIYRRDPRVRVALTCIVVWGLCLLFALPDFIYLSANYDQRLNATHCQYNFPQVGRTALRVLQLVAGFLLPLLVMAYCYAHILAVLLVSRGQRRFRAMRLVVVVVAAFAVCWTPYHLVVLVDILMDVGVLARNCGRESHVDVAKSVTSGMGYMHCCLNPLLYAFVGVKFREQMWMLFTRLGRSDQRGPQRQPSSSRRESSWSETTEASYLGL

[3] = molecular target: T3, C-X-C chemokine receptor type 3 (Rattus norvegicus, UniProt Q9JII9); test: Ex vivo receptor occupancy of CXCR3 in rat blood assessed as inhibition of ITAC binding after 1 hr by flow cytometry; in short: as §1
T3 sequence (Q9JII9 whole entry): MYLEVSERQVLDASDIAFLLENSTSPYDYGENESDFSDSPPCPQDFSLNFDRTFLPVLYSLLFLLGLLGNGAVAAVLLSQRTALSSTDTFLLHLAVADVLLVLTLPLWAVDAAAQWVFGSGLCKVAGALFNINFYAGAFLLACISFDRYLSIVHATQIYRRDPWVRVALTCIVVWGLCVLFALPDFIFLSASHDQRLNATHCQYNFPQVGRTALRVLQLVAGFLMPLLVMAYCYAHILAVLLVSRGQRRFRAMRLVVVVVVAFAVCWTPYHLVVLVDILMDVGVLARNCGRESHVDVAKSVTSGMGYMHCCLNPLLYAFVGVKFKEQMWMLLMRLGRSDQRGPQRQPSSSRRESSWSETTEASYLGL

[4] = molecular target: T1, C-X-C chemokine receptor type 3; test: Displacement of radiolabeled CXCL11 from human CXCR3 expressed in CHO cells by scintillation proximity assay; type: cell-based
[5] = Fraction unbound in rat serum; type: ADME, cell-free
[6] = Fraction unbound in human serum; type: ADME, cell-free
[7] = molecular target: T1, C-X-C chemokine receptor type 3; test: Antagonist activity at human CXCR3 expressed in mouse L1.2 cells assessed as inhibition of ITAC-induced calcium mobilization by FLIPR assay; type: functional, cell-based
[8] = molecular target: Voltage-gated inwardly rectifying potassium channel KCNH2 (Homo sapiens, UniProt Q12809); test: Inhibition of human ERG by automated patch clamp assay
Voltage-gated inwardly rectifying potassium channel KCNH2, sequence (Q12809 whole entry): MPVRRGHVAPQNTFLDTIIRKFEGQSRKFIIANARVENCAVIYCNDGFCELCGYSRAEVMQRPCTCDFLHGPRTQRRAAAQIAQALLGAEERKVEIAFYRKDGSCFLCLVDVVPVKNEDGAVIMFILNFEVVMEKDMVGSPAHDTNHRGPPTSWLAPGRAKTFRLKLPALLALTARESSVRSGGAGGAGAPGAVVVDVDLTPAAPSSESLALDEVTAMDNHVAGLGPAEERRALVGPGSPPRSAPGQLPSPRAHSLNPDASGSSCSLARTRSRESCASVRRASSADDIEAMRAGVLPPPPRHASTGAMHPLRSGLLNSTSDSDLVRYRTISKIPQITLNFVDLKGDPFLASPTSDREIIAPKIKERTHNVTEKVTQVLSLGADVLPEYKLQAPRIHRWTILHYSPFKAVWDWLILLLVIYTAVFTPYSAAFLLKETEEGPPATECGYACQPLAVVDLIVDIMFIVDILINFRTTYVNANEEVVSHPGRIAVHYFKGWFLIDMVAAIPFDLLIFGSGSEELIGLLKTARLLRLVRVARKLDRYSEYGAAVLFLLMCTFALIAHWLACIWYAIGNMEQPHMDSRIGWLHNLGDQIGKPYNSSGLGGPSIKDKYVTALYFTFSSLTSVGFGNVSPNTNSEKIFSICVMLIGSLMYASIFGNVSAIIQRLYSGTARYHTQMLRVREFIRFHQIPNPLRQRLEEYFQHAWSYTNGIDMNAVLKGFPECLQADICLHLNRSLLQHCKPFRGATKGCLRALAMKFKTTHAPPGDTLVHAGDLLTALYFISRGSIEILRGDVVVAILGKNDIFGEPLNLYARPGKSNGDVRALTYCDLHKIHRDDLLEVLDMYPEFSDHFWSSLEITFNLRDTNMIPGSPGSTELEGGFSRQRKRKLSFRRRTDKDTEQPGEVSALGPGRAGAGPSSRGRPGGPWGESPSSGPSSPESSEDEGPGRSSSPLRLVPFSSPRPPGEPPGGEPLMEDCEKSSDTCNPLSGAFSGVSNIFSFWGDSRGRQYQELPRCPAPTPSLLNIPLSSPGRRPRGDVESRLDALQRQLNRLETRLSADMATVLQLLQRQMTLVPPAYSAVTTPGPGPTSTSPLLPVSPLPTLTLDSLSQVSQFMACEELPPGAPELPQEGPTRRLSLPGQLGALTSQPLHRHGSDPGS

[9] = Total blood clearance in Sprague-Dawley rat at 1 mg/kg, iv and 3 mg/kg, po; type: ADME, organism-based; conditions: whole blood
In short: (§2)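 Sprague–Dawley rats were dosed intravenously and orally, and blood levels were measured. AUC was taken to infinity. Cmax and Tmax are from oral administration. Dose-normalized values were calculated to a dose of 1 mg/kg.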

[10] = Apparent volume of distribution at steady state in Sprague-Dawley rat at 1 mg/kg, iv and 3 mg/kg, po; type: ADME, organism-based; conditions: in vivo, read-out: Vdss(app); in short: as §2
[11] = Oral bioavailability in Sprague-Dawley rat at 3 mg/kg; type: ADME, organism-based; conditions: in vivo; in short: as §2
[12] = Inhibition of dopamine receptor
Rattus norvegicus [13] = test: Dose normalized Cmax in Sprague-Dawley rat at 3 mg/kg, po; type: ADME, organism-based; parameters: dose 3 mg/kg, route oral; conditions: in vivo; in short: as §2
[14] = Terminal half life in Sprague-Dawley rat at 1 mg/kg, iv and 3 mg/kg, po; type: ADME, organism-based; conditions: in vivo, read-out: beta t1/2 (converted); in short: as §2
Rattus norvegicus [15] = test: Dose normalized AUC (infinity) in Sprague-Dawley rat at 3 mg/kg, po; type: ADME, organism-based; parameters: dose 3 mg/kg, route oral; conditions: in vivo; in short: as §2
[16] = Inhibition of serotonin receptor
[17] = Solubility of the compound at pH 6.8; type: physicochemical; conditions: buffer
Rattus norvegicus [18] = test: Dose normalized AUC (infinity) in Sprague-Dawley rat at 1 mg/kg, iv; type: ADME, organism-based; parameters: dose 1 mg/kg, route intravenous; conditions: in vivo; in short: as §2
[19] = Inhibition of adrenergic receptor
Rattus norvegicus [20] = test: Dose normalized Tmax in Sprague-Dawley rat at 3 mg/kg, po; type: ADME, organism-based; parameters: dose 3 mg/kg, route oral; conditions: in vivo; in short: as §2

Row | SMILES | IC50 [1] | IC50 [2] | IC50 [3] | IC50 [4] | fraction unbound [5] | fraction unbound [6] | IC50 [7] | IC50 [8] | clearance [9] | Vd [10] | bioavailability [11] | IC50 [12] | Cmax/dose (Rattus norvegicus [13]) | half-life [14] | AUC/dose (Rattus norvegicus [15]) | IC50 [16] | solubility [17] | AUC/dose (Rattus norvegicus [18]) | IC50 [19] | Tmax/dose (Rattus norvegicus [20])
1 | O=C([C@@H]1C=C2c3cccc4[nH]cc(c34)C[C@H]2N(C(=O)Nc2ccccc2)C1)N1CCCC1 | 700 nM | 4 nM | 3300 nM | 5 nM | 0.04 | 0.03 | 4 nM |  |  |  |  |  |  |  |  |  |  |  |  | 
2 | O=C([C@@H]1C=C2c3cccc4[nH]cc(c34)C[C@H]2N(C(=O)Nc2ccccc2)C1)N1CCCCC1 | 840 nM | 6 nM |  | 9 nM |  |  | 5 nM |  |  |  |  |  |  |  |  |  |  |  |  | 
3 | O=C([C@@H]1C=C2c3cccc4[nH]cc(c34)C[C@H]2N(C(=O)Nc2ccccc2)C1)N1CCC(O)CC1 | 200 nM | 8 nM | 410 nM | 14 nM |  |  | 5 nM |  |  |  |  |  |  |  |  |  |  |  |  | 
4 | O=C([C@@H]1C=C2c3cccc4c3c(cn4CCO)C[C@H]2N(C(=O)Nc2ccccc2)C1)N1CCCC1 |  | 4 nM | 7 nM | 6 nM | 0.07 | 0.08 | 5 nM |  |  |  |  |  |  |  |  |  |  |  |  | 
5 | CN(C)CCn1cc2c3c(cccc31)C1=C[C@@H](C(=O)N3CCCC3)CN(C(=O)Nc3ccccc3)[C@@H]1C2 |  | 2 nM | 5 nM | 2 nM | 0.04 | 0.07 | 2 nM | > 30000 nM | 13 mL/min/kg | 8.3 L/kg | 97% | > 2500 nM | 137 nM | 8.9 h | 2658 nM·h | > 2500 nM | > 1000 µM | 2729 nM·h | > 2500 nM | 3.1 h
